Source: ChEMBL document CHEMBL4270592, “8-Aryl-6-chloro-3-nitro-2-(phenylsulfonylmethyl)imidazo[1,2-a]pyridines as potent antitrypanosomatid molecules bioactivated by type 1 nitroreductases” (Eur J Med Chem, 2018)
pIC50: −log10 of the molar value.

Tests used:
HepG2 = assay: Cytotoxicity against human HepG2 cells assessed as reduction in cell viability after 72 hrs by MTT assay; type: cell-based; details: hepg2, 72 h
Outline: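 HepG2 cells in RPMI with 10% FCS, L-glutamine and penicillin/streptomycin, 37 °C, 6% CO2. After 24 h, compounds in DMSO (final <0.5% v/v) added for 72 h, in duplicate. Precipitate checked, MTT (0.5 mg/mL) 2 h, formazan dissolved in DMSO, A570 with 630 nm reference. Viability as % of untreated control; CC50 from dose-response curve; doxorubicin positive control.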

Leishmania donovani [1] = assay: Antileishmanial activity against intramacrophage amastigote stage of Leishmania donovani infected in human THP1 cells after 120 hrs by Giemsa staining based microscopy; type: functional, organism-based; details: THP-1, 120 h
Outline: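 THP-1 cells differentiated with PMA (final 50 ng/mL) for 48 h at 37 °C, 6% CO2. Infected 10:1 with L. donovani promastigotes acidified 24 h at 27 °C in Schneider 20% FCS pH 5.4. After 24 h, compounds added in duplicate (DMSO <0.5% v/v) for 120 h.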

[2] = Electrochemical behavior of the compound assessed as redox potential corrected toward normal hydrogen electrode by cyclic voltammetry; type: physicochemical
[3] = Substrate activity at recombinant type-1 nitroreductase in promastigote stage of Leishmania donovani MHOM/SD/62/1S-CL2D LdBOB assessed as inhibition of parasite growth after 72 hrs by resazurin dye based assay
Outline: (§1)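 Clonal L. donovani LdBOB promastigotes grown at 26 °C in modified M199. NTR1 and NTR2 overexpressers kept in nourseothricin 100 µg/mL. Triplicate 10 mL cultures seeded at 5×10^4 parasites/mL with drug for 72 h. Aliquots received 50 µM resazurin, read by fluorescence (ex 528/em 590 nm) after 4 h. Background-corrected 2-parameter fit gave EC50; at least two repeats, mean ± SD.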

[4] = Selectivity index, ratio of CC50 for human HepG2 cells to IC50 for intramacrophage amastigote stage of Leishmania donovani infected in human THP1 cells; type: toxicity, cell-based; details: read-out: Ratio CC50/IC50
THP-1 = assay: Cytotoxicity against human THP1 cells assessed as reduction in cell viability after 72 hrs by MTT assay; type: cell-based; details: thp-1, 72 h
Outline: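 THP1 cells in complete RPMI with PMA (final 50 ng/mL) at 10⁶ cells/mL, differentiated 48 h. Compounds in DMSO (final <0.5% v/v) then added for 72 h at 37 °C. MTT (0.5 mg/mL in FCS-free medium) 2 h, formazan dissolved in DMSO, A570 with 630 nm reference. Viability as % of untreated control; CC50 from dose-response curve; doxorubicin positive control.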

[5] = Selectivity index, ratio of CC50 for human HepG2 cells to IC50 for promastigote stage of Leishmania donovani MHOM/IN/00/DEVI; type: toxicity; details: read-out: Ratio CC50/IC50
Leishmania donovani [6] = assay: Antileishmanial activity against promastigote stage of Leishmania donovani MHOM/IN/00/DEVI assessed as inhibition of parasite metabolic activity after 72 hrs by MTT assay; type: functional, organism-based
Outline: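 MHOM/IN/00/DEVI log-phase promastigotes in Schneider's medium with 20% FCS, 2 mM L-glutamine and antibiotics. Seeded at 10⁶ parasites/mL with compounds in DMSO (final <0.5% v/v), in duplicate, 72 h at 27 °C. MTT added for 4 h, stopped with 50% isopropanol–10% SDS, A570 read. IC50 by nonlinear regression, mean of three independent experiments.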

[7] = Selectivity index, ratio of CC50 for human HepG2 cells to IC50 for axenic amastigote stage of Leishmania infantum; type: toxicity; details: read-out: Ratio CC50/IC50
Leishmania donovani [8] = assay: Antileishmanial activity against wild type promastigote stage of Leishmania donovani MHOM/SD/62/1S-CL2D LdBOB after 72 hrs by resazurin dye based assay; type: functional, organism-based; outline: as §1
Leishmania infantum = assay: Antileishmanial activity against axenic amastigote stage of Leishmania infantum assessed as inhibition of parasite metabolic activity after 48 hrs by luciferase reporter gene based luminescence assay; type: functional, organism-based
Outline: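 L. infantum promastigotes in log phase switched to RPMI 1640 pH 5.4 for 24 h at 24 °C, then 24 h at 37 °C to give axenic amastigotes. Seeded at 2.106 parasites/mL with compounds in DMSO (final <0.5% v/v), in duplicate, 48 h at 37 °C. Wells checked for precipitate, luciferase luminescence read, IC50 by non-linear regression as mean.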

[9] = Substrate activity at recombinant nitroreductase 2 in promastigote stage of Leishmania donovani MHOM/SD/62/1S-CL2D LdBOB assessed as inhibition of parasite growth after 72 hrs by resazurin dye based assay; outline: as §1
[10] = Selectivity index, ratio of CC50 for human HepG2 cells to IC50 for trypomastigote stage of Trypanosoma brucei brucei AnTat 1.9; type: toxicity; details: read-out: Ratio CC50/IC50
[11] = Selectivity ratio of IC50 for wild type promastigote stage of Leishmania donovani MHOM/SD/62/1S-CL2D LdBOB to substrate activity at recombinant type-1 nitroreductase in promastigote stage of Leishmania donovani MHOM/SD/62/1S-CL2D LdBOB; type: toxicity
Outline: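 LdBOB promastigotes grown at 26 °C in modified M199. NTR1- and NTR2-overexpressing lines were kept with 100 µg/mL nourseothricin. Triplicate 10 mL cultures seeded at 5×10^4 parasites/mL with drug for 72 h. Aliquots given 50 µM resazurin, fluorescence (ex 528/em 590 nm) read after 4 h. EC50 from a background-corrected 2-parameter fit; at least two repeats, mean plus SD.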

[12] = tested on: Trypanosoma brucei brucei; assay: Antitrypanosomal activity against trypomastigote stage of Trypanosoma brucei brucei AnTat 1.9 assessed as decrease in parasite viability after 69 hrs by Alamar blue assay; type: functional, organism-based; details: AnTat 1.9, 69 h
Outline: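 AnTat 1.9 in MEM with Earle's salts plus 0.5 mM mercaptoethanol, 1.5 mM L-cysteine, 0.05 mM bathocuproine sulfate and 20% heat-inactivated horse serum, 37 °C, 5% CO2. Seeded 2000 parasites/100 µL with compounds in DMSO, in duplicate, 69 h, then Alamar Blue for 5 h.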

Structure (SMILES)	CC50 (HepG2) [nM]	pIC50 (Leishmania donovani [1])	Activity [2] [V]	pIC50 [3]	selectivity ratio [4]	CC50 (THP-1) [nM]	selectivity ratio [5]	pIC50 (Leishmania donovani [6])	selectivity ratio [7]	pIC50 (Leishmania donovani [8])	pIC50 (Leishmania infantum)	pIC50 [9]	selectivity ratio [10]	Ratio IC50 [11]	pIC50 [12]
O=[N+]([O-])c1c(CS(=O)(=O)c2ccccc2)nc2c(-c3ccncc3)cc(Cl)cn12	> 50000	5.64	-0.64	7.40	> 21.7	> 25000	> 41.7	5.92	> 16.7	5.82	5.52	5.70	> 200	20 to 40	6.60
O=[N+]([O-])c1c(CS(=O)(=O)c2ccccc2)nc2c(-c3cccc(CO)c3)cc(Cl)cn12	> 25000	< 5.00	-0.7	7.15		> 15000	> 19.2	5.89	> 17.9	5.85		5.72	> 167	20 to 40	6.82
